Measured values of several laboratories.
Each line is one published result; the experiments were not run side by side. Values after ≈ are worked out from the molar mass of the structure shown.

For `CO/N=C(\C(=O)N[C@@H]1C(=O)N2C(C(=O)O)=C(CSC(=O)c3ccco3)CS[C@H]12)c1csc(N)n1`, the MIC was 1 µg/mL (≈ 1.91 µM) (Salmonella enterica; microbial growth; TYPHIMURIUM; 20 h, pH 7.2).
With `COc1c(N2C[C@@H]3CCCN[C@@H]3C2)c(F)cc2c(=O)c(C(=O)O)cn(C3CC3)c12` the MIC90 was 0.49 µg/mL (≈ 1.22 µM) (Salmonella enterica; microbial growth; ATCC13311 TYPHIMURIUM).
The inhibition of `O=c1cc(-c2ccc(O)cc2)oc2cc(O)cc(O)c12` is reported as 82.6% (Helicobacter pylori; microbial growth, broth dilution; 0.98 µg/mL).
The MBC of `O=C(O)CN1C(=O)/C(=C/c2ccc(-c3ccc(N(c4ccccc4)c4ccccc4)cc3)c3ccccc23)SC1=S` is reported as greater than 1000 µg/mL (Bacillus cereus; microbial killing, broth dilution; ATCC10876).
With `CC1(C)S[C@@H]2[C@H](NC(=O)[C@H](N)c3ccccc3)C(=O)N2[C@H]1C(=O)O` the inhibition was 100% (Salmonella enterica; microbial growth, agar dilution; ATCC13311 TYPHIMURIUM; 26.93 µM).
`CO/N=C(\C(=O)N[C@@H]1C(=O)N2C(C(=O)O)=C(CSc3nc(=O)c(=O)[nH]n3C)CS[C@H]12)c1csc(N)n1` has an MIC of 0.0625 µg/mL (≈ 0.113 µM) (Salmonella enterica; microbial growth; 20 h, pH 7).
`O=C1NC(=S)N/C1=C\c1c2ccccc2c(-c2ccc(N(c3ccccc3)c3ccccc3)cc2)c2ccccc12` gave an MBC of greater than 1000 µg/mL (Bacillus cereus; microbial killing, broth dilution; ATCC10876).
For `COc1ccc(-c2cc(=O)c3c(O)cc(O[C@@H]4O[C@H](CO)[C@@H](O)[C@H](O)[C@H]4O)cc3o2)cc1O`, the inhibition was 100% (Helicobacter pylori; microbial growth, broth dilution; 62.5 µg/mL).
`Cc1cc(NS(=O)(=O)c2ccc(N)cc2)no1` has an MIC of 64 µg/mL (≈ 253 µM) (Salmonella enterica; microbial growth; ENTERITIDIS; 20 h, pH 7).
`O=C1NC(=S)N/C1=C\c1ccc(-c2ccc(N(c3ccccc3)c3ccccc3)cc2)cc1` has an MBC of greater than 1000 µg/mL (Bacillus cereus; microbial killing, broth dilution; ATCC10876).
With `O=C(N[C@H](CO)[C@H](O)c1ccc([N+](=O)[O-])cc1)C(Cl)Cl` the MIC90 was 0.98 µg/mL (≈ 3.03 µM) (Salmonella enterica; microbial growth; ATCC13311 TYPHIMURIUM).
`O=c1cc(-c2ccc(O)c(O)c2)oc2cc(O)cc(O)c12` has an inhibition of 73.2% (Helicobacter pylori; microbial growth, broth dilution; 0.98 µg/mL).
`CCN1CCN(c2cc3c(cc2F)c(=O)c(C(=O)O)cn3C2CC2)CC1` gave an MIC of 0.25 µg/mL (≈ 0.696 µM) (Salmonella enterica; microbial growth; ENTERITIDIS; 20 h, pH 5.5).
With `COC(=O)c1ccc(O)cc1` the inhibition was 100% (Helicobacter pylori; microbial growth, broth dilution; 125 µg/mL).
For `O=C(O)CN1C(=O)/C(=C/c2ccc(-c3ccc(N(c4ccccc4)c4ccccc4)cc3)c3ccccc23)NC1=S`, the MBC was greater than 1000 µg/mL (Bacillus cereus; microbial killing, broth dilution; ATCC10876).
For `CNC1=C([N+](=O)[O-])C2(C(=O)Nc3ccccc32)C2=C(O1)C(=O)c1ccccc1C2=O` (stereo not shown), the MBC was no more than 1000 µg/mL (Salmonella enterica; microbial killing; TYPHIMURIUM).
The MIC of `[H]/N=C(/N)N[C@H]1[C@H](O)[C@@H](O)[C@H](O[C@@H]2O[C@@H](C)[C@](O)(C=O)[C@H]2O[C@@H]2O[C@@H](CO)[C@H](O)[C@@H](O)[C@@H]2NC)[C@@H](N/C(N)=N\[H])[C@@H]1O` is reported as 64 µg/mL (≈ 110 µM) (Salmonella enterica; microbial growth; 20 h, pH 7).
`O=C1NC(=S)S/C1=C\c1ccc(-c2ccc(N(c3ccccc3)c3ccccc3)cc2)c2ccccc12` gave an MBC of greater than 1000 µg/mL (Bacillus cereus; microbial killing, broth dilution; ATCC10876).
For `O=C(O)c1cn(C2CC2)c2cc(N3CCNCC3)c(F)cc2c1=O`, the MIC was 0.0156 µg/mL (≈ 0.0471 µM) (Salmonella enterica; microbial growth; ENTERITIDIS; 20 h, pH 7).
The inhibition of `C=C[C@@]1(C)C=C2CC[C@@H]3[C@](C)(CCC[C@@]3(C)C(=O)O)[C@H]2CC1` is reported as 86.3% (Helicobacter pylori; microbial growth, broth dilution; 15.63 µg/mL).
The MIC of `CC1(C)S[C@@H]2[C@H](NC(=O)[C@H](N)c3ccccc3)C(=O)N2[C@H]1C(=O)O` is reported as 1 µg/mL (≈ 2.86 µM) (Salmonella enterica; microbial growth; ENTERITIDIS; 20 h, pH 5.5).
`O=C1NC(=S)N/C1=C\c1ccc(-c2ccc(N(c3ccccc3)c3ccccc3)cc2)c2ccccc12` has an MBC of greater than 1000 µg/mL (Bacillus cereus; microbial killing, broth dilution; ATCC10876).
With `O=C(O)c1ccc(O)cc1` the inhibition was 100% (Helicobacter pylori; microbial growth, broth dilution; 31.25 µg/mL).
The MBC of `O=C1NC(=S)S/C1=C\c1c2ccccc2c(-c2ccc(N(c3ccccc3)c3ccccc3)cc2)c2ccccc12` is reported as greater than 1000 µg/mL (Bacillus cereus; microbial killing, broth dilution; ATCC10876).
`CCn1cc(C(=O)O)c(=O)c2ccc(C)nc21` gave an MIC of 2 µg/mL (≈ 8.61 µM) (Salmonella enterica; microbial growth; 20 h, pH 7).
